One block for each molecule: values may come before it.
How the values were obtained:
GST-MIM-S1 (murine) = GST-MIM-S1 (murine) (UniProt Q8R1S4); test: pull-down
MIM-GFP = biological target: T1, MIM-GFP (murine, UniProt Q8R1S4 1-759); test: co-IP
T1 sequence (looked up): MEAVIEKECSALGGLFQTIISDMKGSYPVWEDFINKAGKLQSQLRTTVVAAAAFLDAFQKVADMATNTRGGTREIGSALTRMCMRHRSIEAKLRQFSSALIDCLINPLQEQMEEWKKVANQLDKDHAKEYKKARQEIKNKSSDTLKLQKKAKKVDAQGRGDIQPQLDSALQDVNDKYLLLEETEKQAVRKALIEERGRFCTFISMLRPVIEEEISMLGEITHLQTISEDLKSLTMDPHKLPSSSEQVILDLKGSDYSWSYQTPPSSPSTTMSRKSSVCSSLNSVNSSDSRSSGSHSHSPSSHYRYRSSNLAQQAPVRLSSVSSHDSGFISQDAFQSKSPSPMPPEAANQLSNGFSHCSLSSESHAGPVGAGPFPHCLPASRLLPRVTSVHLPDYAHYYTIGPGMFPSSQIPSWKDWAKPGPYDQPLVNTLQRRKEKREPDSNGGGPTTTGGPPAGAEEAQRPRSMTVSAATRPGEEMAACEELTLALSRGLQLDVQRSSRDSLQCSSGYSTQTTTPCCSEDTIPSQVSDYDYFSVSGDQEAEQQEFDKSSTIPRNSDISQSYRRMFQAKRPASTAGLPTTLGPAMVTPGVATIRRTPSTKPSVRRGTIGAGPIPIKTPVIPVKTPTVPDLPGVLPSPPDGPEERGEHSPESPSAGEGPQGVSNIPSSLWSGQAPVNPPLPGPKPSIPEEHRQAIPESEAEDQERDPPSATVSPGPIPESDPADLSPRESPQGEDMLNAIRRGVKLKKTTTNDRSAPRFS

MIM-Myc [1] = biological target: T2, MIM-Myc (murine, UniProt Q8R1S4 1-759); test: pull-down
T2 sequence (looked up): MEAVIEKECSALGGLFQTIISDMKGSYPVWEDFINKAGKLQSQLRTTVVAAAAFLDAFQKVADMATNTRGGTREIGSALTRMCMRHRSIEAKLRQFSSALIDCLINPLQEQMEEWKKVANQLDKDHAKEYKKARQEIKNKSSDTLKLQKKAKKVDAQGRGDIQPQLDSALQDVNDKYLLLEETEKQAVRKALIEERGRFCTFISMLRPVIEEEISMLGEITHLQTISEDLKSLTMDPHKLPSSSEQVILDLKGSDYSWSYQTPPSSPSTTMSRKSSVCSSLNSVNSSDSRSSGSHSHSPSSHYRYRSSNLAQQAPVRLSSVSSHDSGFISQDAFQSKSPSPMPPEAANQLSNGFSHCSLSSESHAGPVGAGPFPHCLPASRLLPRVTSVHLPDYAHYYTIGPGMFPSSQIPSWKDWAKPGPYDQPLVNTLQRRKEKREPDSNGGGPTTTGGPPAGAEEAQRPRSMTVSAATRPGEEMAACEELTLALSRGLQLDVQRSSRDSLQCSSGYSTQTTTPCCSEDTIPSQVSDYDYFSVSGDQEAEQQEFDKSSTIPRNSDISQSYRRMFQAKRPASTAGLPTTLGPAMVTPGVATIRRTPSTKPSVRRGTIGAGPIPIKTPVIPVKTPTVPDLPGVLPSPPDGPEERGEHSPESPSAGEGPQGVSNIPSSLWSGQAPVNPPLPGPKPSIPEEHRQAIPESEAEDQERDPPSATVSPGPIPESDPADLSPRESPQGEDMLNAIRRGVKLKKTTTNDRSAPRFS

MIM-Myc [2] = test: Pull-down of cell lysates with GST-MIM-S1/-S2, unbound MIM by Western blot; assay type: binding, murine; conditions: GST-tagged recombinant peptide, Western blot anti-Myc, in words
Summary of the method: (§1)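 GST-tagged test peptide made in DH5α (0.5 mM IPTG added at OD600 0.3–0.4, then 90 min). It was captured on glutathione Sepharose 4B (2 h, 4°C) and washed in PBS. 293T cells were transfected with the Myc-tagged MIM construct and lysed 48 h later. Lysates were precipitated with the bead-bound peptide at varying concentrations. Supernatant (unbound MIM) and washed pellets were analysed by SDS-PAGE/anti-Myc Western blot with chemiluminescence.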

MIM-I-BAR-Myc = test: as above; assay type: binding, murine; conditions: GST-tagged recombinant peptide, Western blot anti-Myc, in words
Summary of the method: as §1

MIM-Myc [3] = biological target: T2, MIM-Myc; test: co-IP

B1: GST-MIM-S1 (domain or fragment, murine, UniProt Q8R1S4 18-89, looked up)
chain: TIISDMKGSYPVWEDFINKAGKLQSQLRTTVVAAAAFLDAFQKVADMATNTRGGTREIGSALTRMCMRHRSI
IC50 (MIM-GFP): 213 nM
Kd (MIM-Myc [1]): 110 nM

B2: GST-MIM-S1: recombinant GST-tagged form of peptide MIM-S1 (protein)
chain: TIISDMKGSYPVWEDFINKAGKLQSQLRTTVVAAAAFLDAFQKVADMATNTRGGTREIGSALTRMCMRHRSI
modifications: left off: GST, end not stated, kept
pull-down of MIM-Myc from 293T lysates (MIM-Myc [2]): able to precipitate effectively
pull-down of MIM-I-BAR-Myc from 293T lysates (MIM-I-BAR-Myc): able to precipitate effectively

Now from value to molecule:

Kd (GST-MIM-S1 (murine)): 65 nM
Molecule: MIM-I-BAR-Myc (domain or fragment)

IC50 (MIM-Myc [3]): 140 nM
B3: MIM-S3 (peptide)
chain: AFQKVADMATNTRGGTREIGSALTRMCMRHRSI

From article PMC3624906 (The Biochemical journal, 2012)
